{"data": "Results from different studies", "target": "Serine/threonine-protein kinase 24 (STK24, Homo sapiens, UniProt Q9Y6E0)"}
{"Structure (SMILES)": "COc1cc(Nc2c(C#N)cnc3cc(OCCCN4CCN(C)CC4)c(OC)cc23)c(Cl)cc1Cl", "observed": "cell-free assay", "tested at": "0.5 µM", "quantity": "remaining signal", "result": "11%"}
{"Structure (SMILES)": "COc1cc(/C=C/C(=O)CC(=O)/C=C/c2ccc(O)c(OC)c2)ccc1O", "observed": "enzyme activity", "action": "inhibitor", "tested at": "1 µM", "quantity": "activity vs control", "result": "91%"}
{"Structure (SMILES)": "Cn1c2c(c3ccc(Cl)c(Cl)c31)C(C#N)C1(CCNCC1)NC2=O (racemic)", "observed": "thermal stability", "technique": "DSF", "tested at": "10 µM", "quantity": "ΔTm", "result": "-0.7 °C"}
{"Structure (SMILES)": "CN1CC(Oc2cnc(C#N)cc2-c2ccn3nc(NC(=O)C4CC4)cc3c2)C1", "observed": "enzyme activity", "action": "inhibitor", "tested at": "1 µM", "quantity": "inhibition", "result": "6%"}
{"Structure (SMILES)": "Cn1c2c(Cl)c(Cl)ccc2c2cc[nH]c(=O)c21", "observed": "thermal stability", "technique": "DSF", "tested at": "10 µM", "quantity": "ΔTm", "result": "1.3 °C"}
{"Structure (SMILES)": "Nc1ncnc2occ(-c3ccc(NC(=O)Nc4cc(C(F)(F)F)ccc4F)cc3)c12", "observed": "cell-free assay", "action": "inhibitor", "tested at": "20 µM", "quantity": "remaining signal", "result": "4%"}
{"Structure (SMILES)": "COc1cccc2c(NCc3ccccc3)nc(-n3c(N)nc4ccccc43)nc12", "observed": "target engagement in cells", "action": "inhibitor", "technique": "chemoproteomics", "tested at": "20 mM", "quantity": "inhibition", "result": "-9.9%"}
{"Structure (SMILES)": "CCN(CC)CCNC(=O)c1c(C)[nH]c(/C=C2\\C(=O)Nc3ccc(F)cc32)c1C", "observed": "cell-free assay", "tested at": "0.5 µM", "quantity": "remaining signal", "result": "39.7%"}
{"Structure (SMILES)": "Cn1cncc1C1=CN(c2ncnc3[nH]cnc23)CCS1", "observed": "enzyme activity", "action": "inhibitor", "technique": "radiometric", "tested at": "2 µM", "quantity": "inhibition", "result": "-15.6%"}
{"Structure (SMILES)": "CCOCCn1cc(C(=O)Nc2ccc(-n3nc(-c4cccnc4)cc3C(F)(F)F)cn2)ccc1=O", "observed": "cell-free assay", "technique": "competition with immobilised ligand", "tested at": "1 µM", "quantity": "remaining binding", "result": "100%"}
{"Structure (SMILES)": "Cc1ccc(Nc2nccc(N(C)c3ccc4c(C)n(C)nc4c3)n2)cc1S(N)(=O)=O", "observed": "enzyme activity", "action": "inhibitor", "tested at": "10 µM", "quantity": "inhibition", "result": "-24%"}
{"Structure (SMILES)": "CCN1CCN(Cc2ccc(NC(=O)c3ccc(C)c(/C=C/c4cnc5[nH]ccc5c4OC)c3)cc2C(F)(F)F)CC1", "observed": "target engagement in cells", "action": "inhibitor", "technique": "chemoproteomics", "cells": "A-375", "tested at": "50 nM", "quantity": "inhibition", "result": "-17%"}
{"Structure (SMILES)": "Oc1ccc(-c2nc(-c3ccncc3)c(-c3ccc(F)cc3)[nH]2)cc1", "observed": "cell-free assay", "tested at": "0.5 µM", "quantity": "remaining signal", "result": "95.2%"}
{"Structure (SMILES)": "O=C(O)c1cc(-c2ccc(C3CCNCC3)cc2)c2ccc(-c3ccc(C(F)(F)F)cc3)cc2c1", "observed": "cell-free assay", "technique": "competition with immobilised ligand", "tested at": "1 µM", "quantity": "remaining binding", "result": "100%"}
{"Structure (SMILES)": "CNC(=O)c1cc(Oc2ccc(NC(=O)Nc3ccc(Cl)c(C(F)(F)F)c3)cc2)ccn1", "observed": "enzyme activity", "action": "inhibitor", "tested at": "10 µM", "quantity": "inhibition", "result": "-46%"}
{"Structure (SMILES)": "Cn1c2c(c3ccc(Cl)c(Cl)c31)C(C#N)C1(CCCC1)NC2=O (stereo not shown)", "observed": "thermal stability", "technique": "DSF", "tested at": "10 µM", "quantity": "ΔTm", "result": "0.8 °C"}
{"Structure (SMILES)": "O=C(Nc1cnn(-c2csc(C(=O)NC3COC3)c2)c1)Nc1c(F)cccc1Cl", "observed": "enzyme activity", "action": "inhibitor", "tested at": "5 µM", "quantity": "remaining activity", "result": "81.6%"}
{"Structure (SMILES)": "COc1cc2ncnc(Nc3ccc(Oc4ccccc4)c(C)c3C)c2cc1OC", "observed": "enzyme activity", "action": "inhibitor", "tested at": "1 µM", "quantity": "inhibition", "result": "10%"}
{"Structure (SMILES)": "O=C1CCc2cc(Nc3cc(OC4CCOCC4)c([N+](=O)[O-])cc3Cl)ccc2N1", "observed": "cell-free assay", "technique": "competition with immobilised ligand", "tested at": "1 µM", "quantity": "remaining binding", "result": "97%"}
{"Structure (SMILES)": "CN(c1nccc(-c2cnn3ncccc23)n1)C1CC1", "observed": "cell-free assay", "tested at": "1 µM", "quantity": "remaining signal", "result": "100%"}
{"Structure (SMILES)": "Cc1sc(C(=O)NC2COC2)cc1-n1cc(NC(=O)Nc2c(F)cccc2Cl)cn1", "observed": "enzyme activity", "action": "inhibitor", "tested at": "10 µM", "quantity": "remaining activity", "result": "67.3%"}
{"Structure (SMILES)": "O=C(Nc1cccnn1)N1CCC(=Cc2cccc(Oc3ccc(C(F)(F)F)cn3)c2)CC1", "observed": "cell-free assay", "technique": "competition with immobilised ligand", "tested at": "1 µM", "quantity": "remaining binding", "result": "100%"}
{"Structure (SMILES)": "CCN1CCN(Cc2ccc(NC(=O)c3ccc(C)c(Oc4ccnc5[nH]ccc45)c3)cc2C(F)(F)F)CC1", "observed": "target engagement in cells", "action": "inhibitor", "technique": "chemoproteomics", "cells": "Huh-7", "tested at": "1 µM", "quantity": "inhibition", "result": "-56%"}
{"Structure (SMILES)": "COc1ccc2c(c1)O[C@H](c1ccc(OC)c(OC)c1)C[C@@H]2NC(=O)C1(c2ccc3c(c2)OC(F)(F)O3)CC1", "observed": "cell-free assay", "technique": "competition with immobilised ligand", "tested at": "1 µM", "quantity": "remaining binding", "result": "92%"}
{"Structure (SMILES)": "CC/C(=N\\NC(=O)NCc1cccc(O)c1)c1ccc(O)c(C)c1O", "observed": "enzyme activity", "action": "inhibitor", "tested at": "0.1 µM", "quantity": "inhibition", "result": "4.3%"}
{"Structure (SMILES)": "Cc1cnc(NC2CCOCC2)nc1-n1cnc(C(=O)NC(CN)c2cc(F)cc(Cl)c2)c1 (stereo not shown)", "observed": "enzyme activity", "action": "inhibitor", "technique": "radiometric", "tested at": "1 µM", "quantity": "remaining activity", "result": "32%"}
{"Structure (SMILES)": "Cn1c2c(c3ccc(Cl)c(Cl)c31)C(C#N)C1(CCOCC1)NC2=O (stereo not shown)", "observed": "thermal stability", "technique": "DSF", "tested at": "10 µM", "quantity": "ΔTm", "result": "-0.3 °C"}
{"Structure (SMILES)": "CC(C)(C)c1nc2c(s1)c1nc(N)ncc1c1ccc(NS(=O)(=O)c3c(F)cccc3F)c(F)c12", "observed": "enzyme activity", "action": "inhibitor", "technique": "radiometric", "tested at": "1 µM", "quantity": "remaining activity", "result": "28%"}
{"Structure (SMILES)": "O=C(Nc1ccc(Oc2ccc(F)cc2)cc1)N1CCc2ncccc2[C@H]1c1ccc(F)cc1", "observed": "cell-free assay", "technique": "competition with immobilised ligand", "tested at": "1 µM", "quantity": "remaining binding", "result": "93%"}
{"Structure (SMILES)": "CCCS(=O)(=O)Nc1ccc(F)c(C(=O)c2c[nH]c3ncc(-c4ccc(Cl)cc4)cc23)c1F", "observed": "enzyme activity", "action": "inhibitor", "tested at": "1 µM", "quantity": "inhibition", "result": "< 20%"}
{"Structure (SMILES)": "NS(=O)(=O)c1cc(NC(=O)C2(c3ccccc3Cl)CC2)ccc1Oc1cccc(Cl)c1", "observed": "cell-free assay", "technique": "competition with immobilised ligand", "tested at": "1 µM", "quantity": "remaining binding", "result": "93%"}
{"Structure (SMILES)": "COc1cc2ncnc(Nc3ccc(F)c(Cl)c3)c2cc1OCCCN1CCOCC1", "observed": "cell-free assay", "tested at": "0.5 µM", "quantity": "remaining signal", "result": "102%"}
{"Structure (SMILES)": "Nc1c(C(=O)NCc2ccc(C(=O)NCCCC3CCCCC3)cc2)cnn1-c1ccccc1", "observed": "cell-free assay", "technique": "competition with immobilised ligand", "tested at": "0.1 µM", "quantity": "remaining binding", "result": "91%"}
{"Structure (SMILES)": "Cc1cc(NC(=O)c2cccc3cc(-c4cccc5[nH]nc(N)c45)ccc23)ccc1F", "observed": "enzyme activity", "action": "inhibitor", "tested at": "0.1 µM", "quantity": "activity vs control", "result": "116%"}
